Assay results published in PMC9635392 (International Journal of Nanomedicine, 2022).
Where a name gives a salt, the structure may show the parent alone.

Experiments:
[1] = system: PLC/PRF/5 hepatocellular carcinoma cells; experiment: MTT cytotoxicity assay; format: cell-based, Human
Outline: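 PLC/PRF/5 cells grown in DMEM with 10% FBS and penicillin/streptomycin at 37°C, 5% CO2. Seeded at 7×10^3 cells/well in triplicate and left 24 h. Treated 24 h or 48 h with test compound (DMSO stock diluted in DMEM) or nanoparticle formulations (DMEM-suspended, sonicated 10 min). MTT added for 3 h, formazan dissolved in isopropanol, A570 read. Untreated cells set at 100%. IC50 from curve fitting.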

Swiss albino mice = experiment: In vivo biodistribution study; details: 5 mg/kg intravenously

**Q.** Which results are given for `CNC(=O)c1cc(Oc2ccc(NC(=O)Nc3ccc(Cl)c(C(F)(F)F)c3)cc2)ccn1` [SRFT, Sorafenib tosylate]?
**A.** IC50 ([1]; Homo sapiens, PLC-PRF-5): 6 to 8 µM; cytotoxicity ([1]; PLC/PRF/5, 4–12 µM, 24 h and 48 h): concentration-dependent cytotoxicity; sorafenib distribution liver vs kidneys, first hour (Swiss albino mice; 1 h): accumulated in the kidneys was higher compared to liver; sorafenib distribution liver vs kidneys at 48 h (Swiss albino mice; 48 h): in kidneys at 48 h was higher than in the liver
